# Measured values reported in ChEMBL document CHEMBL3414422, “Synthesis of new steroidal inhibitors of P-glycoprotein-mediated multidrug resistance and biological evaluation on K562/R7 erythroleukemia cells” (J Med Chem, 2015).
# Tests used:
# [1] = Intrinsic cytotoxicity against human K562 cells assessed as cell survival […] by MTT assay; assay type: cell-based; settings: read-out: Survival
# K562/R7 = test: Inhibition of p-gp (unknown origin) in doxorubicin-resistant human K562/R7 cells assessed as increase in daunorubicin accumulation measured as fluorescence ratio at 10 uM incubated for 1 hr with 10 uM daunorubicin by flow cytometry relative to control; assay type: cell-based
# Summary of the method: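 Resistant K562/R7 cells ([…]) incubated 1 h at 37 °C in RPMI 1640 with daunorubicin 10 µM, with or without steroid at 10 µM; intracellular fluorescence read by flow cytometry. Accumulation index = daunorubicin fluorescence ratio with/without modulator. Cyclosporin A as positive control. Duplicates, at least three separate experiments.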
Structure (SMILES),viability [1],Ratio (K562/R7)
CC(=O)[C@H]1CC[C@H]2[C@@H]3CCC4=CC(=O)CC[C@]4(C)[C@H]3CC[C@]12C [PROGESTERONE],81.6%,1.2
CC(=O)[C@H]1CC[C@H]2[C@H]3[C@H]([C@H](OC(=O)c4ccccc4)C[C@]12C)[C@@]1(C)CCC(=O)C[C@H]1C[C@H]3O,81.1%,2.3
CC(=O)[C@@]1(O)CC[C@H]2[C@@H]3CC[C@@H]4CC(=O)CC[C@]4(C)[C@H]3CC[C@@]21C,–,1.1
CC#C[C@]1(O)CC[C@H]2[C@@H]3CCC4=CC(=O)CCC4=C3[C@@H](c3ccc(N(C)C)cc3)C[C@@]21C [MIFEPRISTONE],95.6%,2.4
COC(=O)CCC(C)[C@H]1CC[C@H]2[C@@H]3[C@H](OC4CCCCO4)C[C@@H]4CC(=O)CC[C@]4(C)[C@H]3C[C@H](OC3CCCCO3)[C@]12C (mixture of isomers),63.2%,3.5
CC(=O)[C@H]1CC[C@H]2[C@H]3[C@H]([C@H](O[C@H]4CCCCO4)C[C@]12C)[C@@]1(C)CCC(=O)C[C@H]1C[C@H]3OC1CCCCO1 (mixture of isomers),84.4%,2.5
CC(=O)[C@H]1CC[C@H]2[C@H]3[C@H]([C@H](O)C[C@]12C)[C@@]1(C)CCC(=O)C[C@H]1C[C@H]3O,–,1.1
CC(=O)[C@H]1CC[C@H]2[C@H]3[C@H]([C@H](O[C@@H]4CCCCO4)C[C@]12C)[C@@]1(C)CCC(=O)C[C@H]1C[C@H]3OC1CCCCO1 (mixture of isomers),86.7%,2.6
COC(=O)CCC(C)[C@H]1CC[C@H]2[C@@H]3[C@H](OC4=CCOCC4)C[C@@H]4CC(=O)CC[C@]4(C)[C@H]3C[C@H](OC3=CCOCC3)[C@]12C (some centres not stated),76.3%,3.7
CC(=O)[C@H]1CC[C@H]2[C@H]3[C@H]([C@H](O)C[C@]12C)[C@@]1(C)CCC(=O)C[C@H]1C[C@H]3OC(=O)c1ccccc1,92.9%,1.4
CC(=O)[C@H]1CC[C@H]2[C@@H]3CCC4=CC(=O)CC[C@]4(C)[C@H]3[C@H](O[C@H]3CCCCO3)C[C@]12C,–,2.4
CC(=O)[C@H]1CC[C@H]2[C@@H]3CC[C@H]4CC(=O)CC[C@]4(C)[C@H]3CC[C@]12C,–,1
CC(=O)[C@H]1CC[C@H]2[C@H]3[C@H]([C@H](O[C@@H]4CCCCO4)C[C@]12C)[C@@]1(C)CCC(=O)C[C@@H]1C[C@H]3OC(=O)c1ccccc1,77.8%,2.4
COC(=O)CCC(C)[C@H]1CC[C@H]2[C@@H]3[C@H](OC(=O)c4ccccc4)C[C@@H]4CC(=O)CC[C@]4(C)[C@H]3C[C@H](O[C@H]3CCCCO3)[C@]12C (some centres not stated),53.5%,2.7
COCCCC(C)[C@H]1CC[C@H]2[C@@H]3[C@H](O[C@H]4CCCCO4)C[C@@H]4CC(=O)CC[C@]4(C)[C@H]3C[C@H](OC(=O)c3ccccc3)[C@]12C (some centres not stated),56.3%,3.1
CC(=O)[C@H]1CC[C@H]2[C@H]3[C@H]([C@H](O[C@H]4CCCCO4)C[C@]12C)[C@@]1(C)CCC(=O)C[C@H]1C[C@H]3OC(=O)c1ccccc1,100%,2.3
CC(=O)[C@@]1(O)CC[C@H]2[C@@H]3CCC4=CC(=O)CC[C@]4(C)[C@H]3CC[C@@]21C,–,1
CC(=O)[C@H]1CC[C@H]2[C@@H]3CCC4=CC(=O)CC[C@]4(C)[C@H]3[C@H](O)C[C@]12C,–,1
COC(=O)CCC(C)[C@H]1CC[C@H]2[C@@H]3[C@H](O)C[C@@H]4CC(=O)CC[C@]4(C)[C@H]3C[C@H](O)[C@]12C (some centres not stated),–,1.5
CC(=O)[C@H]1CC[C@H]2[C@H]3[C@H]([C@H](O[C@H]4CCCCO4)C[C@]12C)[C@@]1(C)CCC(=O)C[C@@H]1C[C@H]3OC(=O)c1ccccc1,–,2.3
COc1ccc(CCN(C)CCCC(C#N)(c2ccc(OC)c(OC)c2)C(C)C)cc1OC (configuration not stated),93.3%,–
COCCCC(C)[C@H]1CC[C@H]2[C@@H]3[C@H](O[C@@H]4CCCCO4)C[C@@H]4CC(=O)CC[C@]4(C)[C@H]3C[C@H](OC(=O)c3ccccc3)[C@]12C (some centres not stated),51%,3.4
COCO[C@H]1C[C@H]2[C@@H]([C@H](O)C[C@@H]3CC(=O)CC[C@@]32C)[C@@H]2CC[C@H](C(C)CCC(=O)OC)[C@@]12C (some centres not stated),84.7%,2.1
CC(=O)[C@@]1(O[C@@H]2CCCCO2)CC[C@H]2[C@@H]3CCC4=CC(=O)CC[C@]4(C)[C@H]3CC[C@@]21C,–,2.4
CC(=O)[C@H]1CC[C@H]2[C@@H]3CC[C@@H]4CC(=O)CC[C@]4(C)[C@H]3[C@H](O)C[C@]12C,–,1

Structure (SMILES),viability [1],Ratio (K562/R7)
COCO[C@H]1C[C@H]2[C@@H]([C@H](OC(=O)c3ccccc3)C[C@@H]3CC(=O)CC[C@@]32C)[C@@H]2CC[C@H](C(C)CCC(=O)OC)[C@@]12C (some centres not stated),49.7%,2.9
CC(=O)[C@H]1CC[C@H]2[C@@H]3CC[C@@H]4CC(=O)CC[C@]4(C)[C@H]3CC[C@]12C,–,1.2
COCCCC(C)[C@H]1CC[C@H]2[C@@H]3[C@H](OC(=O)c4ccccc4)C[C@@H]4CC(=O)CC[C@]4(C)[C@H]3C[C@H](OC(=O)c3ccccc3)[C@]12C (some centres not stated),50.7%,1.7
CC(=O)[C@H]1CC[C@H]2[C@@H]3CC[C@@H]4CC(=O)CC[C@]4(C)[C@H]3[C@H](O[C@H]3CCCCO3)C[C@]12C,–,2.5
C[C@]12CC[C@H]3[C@@H](CCC4=CC(=O)CC[C@@]43C)[C@@H]1CC[C@@H]2C(=O)COC1CCCCO1 (mixture of isomers),–,1.6
COCO[C@@H]1C[C@@H]2CC(=O)CC[C@]2(C)[C@H]2C[C@H](O)[C@]3(C)[C@@H](C(C)CCC(=O)OC)CC[C@H]3[C@H]12 (some centres not stated),95.7%,1.8
COC(=O)CCC(C)[C@H]1CC[C@H]2[C@@H]3[C@H](OC(=O)c4ccccc4)C[C@@H]4CC(=O)CC[C@]4(C)[C@H]3C[C@H](O[C@@H]3CCCCO3)[C@]12C (some centres not stated),56.4%,2.1
CC(=O)[C@@]1(O[C@H]2CCCCO2)CC[C@H]2[C@@H]3CC[C@@H]4CC(=O)CC[C@]4(C)[C@H]3CC[C@@]21C,–,2.4
CC(=O)[C@H]1CC[C@H]2[C@H]3[C@H]([C@H](OC(=O)c4ccccc4)C[C@]12C)[C@@]1(C)CCC(=O)C[C@H]1C[C@H]3O[C@@H]1CCCCO1,61.5%,2.8
CC(=O)[C@H]1CC[C@H]2[C@H]3[C@H]([C@H](OC(=O)c4ccccc4)C[C@]12C)[C@@]1(C)CCC(=O)C[C@@H]1C[C@H]3OC(=O)c1ccccc1,71.1%,2.5
CC(=O)[C@@]1(O[C@@H]2CCCCO2)CC[C@H]2[C@@H]3CC[C@@H]4CC(=O)CC[C@]4(C)[C@H]3CC[C@@]21C,–,2.3
CC(=O)[C@H]1CC[C@H]2[C@H]3[C@H]([C@H](OC(=O)c4ccccc4)C[C@]12C)[C@@]1(C)CCC(=O)C[C@H]1C[C@H]3OC(=O)c1ccccc1,66.4%,2.5
CC(=O)[C@H]1CC[C@H]2[C@@H]3CC[C@@H]4CC(=O)CC[C@]4(C)[C@H]3[C@H](O[C@@H]3CCCCO3)C[C@]12C,–,2.5
COCCCC(C)[C@H]1CC[C@H]2[C@@H]3[C@H](OC(=O)c4ccccc4)C[C@@H]4CC(=O)CC[C@]4(C)[C@H]3C[C@H](O[C@@H]3CCCCO3)[C@]12C (some centres not stated),54.4%,2.4
CC(=O)[C@@]1(O)CC[C@H]2[C@@H]3CC[C@@H]4CC(=O)CC[C@]4(C)[C@H]3[C@H](O)C[C@@]21C,–,1
CC(=O)[C@@]1(O[C@@H]2CCCCO2)CC[C@H]2[C@@H]3CC[C@@H]4CC(=O)CC[C@]4(C)[C@H]3[C@H](O[C@H]3CCCCO3)C[C@@]21C,67.9%,2.5
COC(=O)CCC(C)[C@H]1CC[C@H]2[C@@H]3[C@H](O[C@H]4CCCCO4)C[C@@H]4CC(=O)CC[C@]4(C)[C@H]3C[C@H](OC(=O)c3ccccc3)[C@]12C (some centres not stated),44.6%,3.3
COCCCC(C)[C@H]1CC[C@H]2[C@@H]3[C@H](OC(=O)c4ccccc4)C[C@@H]4CC(=O)CC[C@]4(C)[C@H]3C[C@H](O[C@H]3CCCCO3)[C@]12C (some centres not stated),75.8%,2.2
COCO[C@@H]1C[C@@H]2CC(=O)CC[C@]2(C)[C@H]2C[C@H](OC(=O)c3ccccc3)[C@]3(C)[C@@H](C(C)CCC(=O)OC)CC[C@H]3[C@H]12 (some centres not stated),43.5%,3.8
CC(=O)[C@H]1CC[C@H]2[C@@H]3[C@H](OC4CCCCO4)C[C@@H]4CC(=O)CC[C@]4(C)[C@H]3CC[C@]12C (mixture of isomers),–,2.4
CC(=O)[C@H]1CC[C@H]2[C@H]3[C@H]([C@H](OC(=O)c4ccccc4)C[C@]12C)[C@@]1(C)CCC(=O)C[C@H]1C[C@H]3O[C@H]1CCCCO1,70.5%,2.6
COC(=O)CCC(C)[C@H]1CC[C@H]2[C@@H]3[C@H](OC(=O)c4ccccc4)C[C@@H]4CC(=O)CC[C@]4(C)[C@H]3C[C@H](OC(=O)c3ccccc3)[C@]12C (some centres not stated),57.3%,1.5
CC(=O)[C@H]1CC[C@H]2[C@@H]3[C@H](OC(=O)c4ccccc4)C[C@@H]4CC(=O)CC[C@]4(C)[C@H]3CC[C@]12C,–,2.2
CC(=O)[C@@]1(O[C@H]2CCCCO2)CC[C@H]2[C@@H]3CCC4=CC(=O)CC[C@]4(C)[C@H]3CC[C@@]21C,–,2.8
